Hits are enriched below; roughly 1.6% of the tested compounds scored in any of these assays.
MT1-MMP act inh = blockers of MT1-MMP proenzyme processing, primary screen, HT1080 RFP-PRO-GFP cells, GFP/RFP fluorescence; GFP/RFP ratio change, % at 20 µM; Matrix metalloproteinase-14 (Homo sapiens), P50281; GFP/RFP ratio fluorescence, overnight; percent of plate control window, DMSO zero; hit rate 0.061% among 360,000;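 active means GFP/RFP ratio change of at least 30% with cell ATP level not reduced by more than half and red fluorescence within 50% of control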
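Assay system: HT1080 RFP-PRO-GFP cells | Dosing: 20 µM single dose, 1% DMSO | Incubation: Cells overnight before dosing, compound overnight, 37 °C, 5% CO2 | Evaluation: GFP/RFP fluorescence ratio | Control set: DMSO-only wells and HT1080 RFP-L50D-GFP cell wells as references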
TbMetRS inhib = T. brucei MetRS inhibitors, primary screen, biochemical, luminescence | methionyl-tRNA synthetase (Trypanosoma brucei brucei) | hit rate 0.4% among 360,000 | purified T. brucei MetRS, ATP depletion, Kinase-Glo luminescence | AID 624268, 2012 | inhibition, % at 11.9 µM;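 active means inhibition above a per-plate cutoff of the control wells' mean inhibition plus 3 SD, cut at about 5.5% in these data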;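 further: 0% = DMSO wells median and 100% = median of wells with control inhibitor compound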
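System: purified T. brucei MetRS enzyme / Detection: Kinase-Glo luciferase luminescence reporting remaining unconsumed ATP / Medium: HEPES buffer with MgCl2, KCl, DTT, spermine, BSA, pyrophosphatase / Replication: singlicate, one well per compound / Evaluation: percent inhibition relative to median high and low control wells / Schedule: 2 h aminoacylation at 25 °C after 15 min preincubation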
SKN-1 inh = suppressors of acrylamide-induced Pgst-4::GFP reporter in worms, primary screen, SKN-1 inhibitor project, whole organism, uHTS, GFP/RFP fluorescence ratio, strain VP596. C. elegans VP596 Pgst-4::GFP/RFP ratio, 24 h. inhibition, % at 21.8 µM. hit rate 0.49% among 360,000;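 active means interference check ratio from 0.5 to 1.5 plus GFP to RFP signal ratio inhibition reaching or exceeding a fixed threshold, cut at about 30% in these data, passing the limit was not always enough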
Rin1 Abl inh = inhibitors of Rin1-Abl protein binding, primary screen, biochemical, TR-FRET | hit rate 0.4% among 360,000 | Tyrosine-protein kinase ABL1 (Homo sapiens) + Ras and Rab interactor 1 (Homo sapiens), … | inhibition, % at 7.35 µM | AID 588664, 2011; in the data active means inhibition above about 5%, passing the limit was not always enough
Target sequence (P00519 whole entry, looked up): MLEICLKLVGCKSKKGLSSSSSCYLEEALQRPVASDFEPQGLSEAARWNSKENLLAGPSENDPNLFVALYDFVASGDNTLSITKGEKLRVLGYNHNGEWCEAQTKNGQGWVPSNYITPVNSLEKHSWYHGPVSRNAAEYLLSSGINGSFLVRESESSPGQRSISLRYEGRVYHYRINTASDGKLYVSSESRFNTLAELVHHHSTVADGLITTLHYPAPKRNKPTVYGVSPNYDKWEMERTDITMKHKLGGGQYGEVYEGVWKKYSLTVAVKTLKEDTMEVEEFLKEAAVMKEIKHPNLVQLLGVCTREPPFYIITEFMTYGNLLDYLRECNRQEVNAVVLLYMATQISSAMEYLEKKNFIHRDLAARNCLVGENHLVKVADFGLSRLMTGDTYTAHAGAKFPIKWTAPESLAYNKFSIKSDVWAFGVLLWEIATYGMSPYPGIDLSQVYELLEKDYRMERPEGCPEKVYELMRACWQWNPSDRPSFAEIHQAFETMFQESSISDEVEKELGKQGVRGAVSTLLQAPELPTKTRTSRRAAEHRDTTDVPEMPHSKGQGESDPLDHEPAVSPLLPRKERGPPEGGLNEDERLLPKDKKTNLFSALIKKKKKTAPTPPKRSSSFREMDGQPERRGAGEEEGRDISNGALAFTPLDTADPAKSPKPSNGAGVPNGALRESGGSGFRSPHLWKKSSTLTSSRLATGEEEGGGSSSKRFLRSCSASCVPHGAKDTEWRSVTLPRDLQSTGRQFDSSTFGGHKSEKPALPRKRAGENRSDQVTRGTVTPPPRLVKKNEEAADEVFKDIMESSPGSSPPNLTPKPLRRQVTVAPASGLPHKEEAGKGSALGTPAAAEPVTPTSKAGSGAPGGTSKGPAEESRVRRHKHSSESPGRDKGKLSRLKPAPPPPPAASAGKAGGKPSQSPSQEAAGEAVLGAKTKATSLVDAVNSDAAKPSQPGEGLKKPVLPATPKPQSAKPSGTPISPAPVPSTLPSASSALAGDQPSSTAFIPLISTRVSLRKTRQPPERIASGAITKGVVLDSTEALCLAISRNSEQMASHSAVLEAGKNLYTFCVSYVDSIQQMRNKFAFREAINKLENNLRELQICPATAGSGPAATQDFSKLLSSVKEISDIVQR
Target sequence (Q13671 whole entry, looked up): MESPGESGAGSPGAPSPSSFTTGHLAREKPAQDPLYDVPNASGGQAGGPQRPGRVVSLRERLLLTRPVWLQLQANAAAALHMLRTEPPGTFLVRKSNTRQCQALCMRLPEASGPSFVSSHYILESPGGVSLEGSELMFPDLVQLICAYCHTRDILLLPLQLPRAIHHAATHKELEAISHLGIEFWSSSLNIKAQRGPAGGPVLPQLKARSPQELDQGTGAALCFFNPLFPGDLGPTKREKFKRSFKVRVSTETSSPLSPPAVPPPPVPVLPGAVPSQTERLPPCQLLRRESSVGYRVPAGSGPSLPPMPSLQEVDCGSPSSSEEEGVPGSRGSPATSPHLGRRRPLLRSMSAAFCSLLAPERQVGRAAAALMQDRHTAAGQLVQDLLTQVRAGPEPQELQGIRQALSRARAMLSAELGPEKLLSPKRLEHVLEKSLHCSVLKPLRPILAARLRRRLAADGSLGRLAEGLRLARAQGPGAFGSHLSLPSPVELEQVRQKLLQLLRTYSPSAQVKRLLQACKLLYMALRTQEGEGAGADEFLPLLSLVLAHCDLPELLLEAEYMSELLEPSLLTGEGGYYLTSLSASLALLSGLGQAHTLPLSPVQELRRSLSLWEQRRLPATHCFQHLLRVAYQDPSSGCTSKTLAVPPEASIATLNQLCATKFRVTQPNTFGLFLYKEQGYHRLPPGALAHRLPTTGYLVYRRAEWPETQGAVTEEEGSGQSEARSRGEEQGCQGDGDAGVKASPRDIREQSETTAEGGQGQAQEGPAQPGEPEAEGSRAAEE
Arr AP2 block = inhibitors of beta-arrestin/AP2 binding, primary screen, biochemical, GPCR trafficking, flow cytometry; beta-arrestin 1 C-terminal peptide binding to AP2 beta2-adaptin appendage (human); FITC-arrestin peptide / GST-AP2 beads; AP2 beta2 appendage carries R879A mutation; inhibition, % at 10 µM; hit rate 0.31% among 340,000; AID 504490, 2011;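 active means inhibition above a set limit, near 3 SD of compounds lacking own fluorescence, cut at about 54% in these data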;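 further: plate controls were DMSO wells for no effect and 5 µM unlabelled arrestin peptide for full effect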
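System: GST-AP2 R879A glutathione beads. Medium: PBS with 0.05% Tween 20 and 0.1% BSA. Also added: FITC-arrestin peptide, 50 nM. Incubation: 12 min plus 1 h, RT. Measured by: high-throughput flow cytometry of beads, ex 488, em 535 nm. Evaluation: percent drop in bead-associated FITC signal.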
Tb MetRS conf = T. brucei MetRS inhibitors, confirmation, biochemical, luminescence; shares compounds with TbMetRS inhib; hit rate 93% among 1,400; inhibition, % at 11.9 µM; T. brucei MetRS enzyme, luminescence (ATP depletion); in the data active means inhibition above about 7%
Jurkat tox = Jurkat T cell cytotoxicity, cytotoxicity control for T. brucei MetRS inhibitor project, luminescence, high throughput; shares compounds with TbMetRS inhib; Jurkat cells viability, ATP luminescence; inhibition, % at 8.3 µM; hit rate 12% among 1,400; in the data active means inhibition above about 15%;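 further: 0% = vehicle and 100% = reference inhibitor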
TbMetRS FP orth = T. brucei MetRS inhibitors, orthogonal assay for T. brucei MetRS inhibitor project, biochemical, fluorescence polarization | shares compounds with TbMetRS inhib | purified T. brucei MetRS | inhibition, % at 11.9 µM | hit rate 44% among 1,400 | AID 651607, 2012; in the data active means inhibition above about 17%;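 further: 0% = vehicle wells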
* hit, by the source's call.

Results for CCCCN1C(=O)C(CC(=O)NC2CC2)CC(C(=O)N(CC)CC)=C1C (stereo not given) ?
MT1-MMP act inh: 2.8; TbMetRS inhib: -0.8; SKN-1 inh: 4.9; Rin1 Abl inh: -4.5

Results for O=C(COc1cccc(-n2cnnn2)c1)Nc1ccccc1 ?
MT1-MMP act inh: 1.6; TbMetRS inhib: 11.1*; SKN-1 inh: 1.7; Rin1 Abl inh: 3.2; Arr AP2 block: 29.1; Tb MetRS conf: 18.8*; Jurkat tox: 8.9; TbMetRS FP orth: 17.1*

Results for CCN(C(=O)CSc1nc2ccc(Cl)cc2[nH]1)C1CCS(=O)(=O)C1 (stereo not given) ?
MT1-MMP act inh: 0.9; TbMetRS inhib: 5.7*; SKN-1 inh: -7.4; Rin1 Abl inh: 1.0; Arr AP2 block: -9.4; Tb MetRS conf: 22.7*; Jurkat tox: -4.7; TbMetRS FP orth: 6.3

Results for Cc1[nH]c2ccccc2c1C(=O)C(=O)N1CC=C(c2ccccc2)CC1 ?
MT1-MMP act inh: -102.6; TbMetRS inhib: 9.1*; SKN-1 inh: 17.9; Rin1 Abl inh: -0.5; Arr AP2 block: -10.3; Tb MetRS conf: 13.0*; Jurkat tox: 10.0; TbMetRS FP orth: 1.4

How did COc1ccc(Cc2n[nH]c(=S)n2NC(=O)Nc2ccc(Cl)c(Cl)c2)cc1 do in these assays?
MT1-MMP act inh: -0.9; TbMetRS inhib: 36.9*; SKN-1 inh: 0.2; Rin1 Abl inh: 1.4; Arr AP2 block: -19.9; Tb MetRS conf: 50.4*; Jurkat tox: 8.0; TbMetRS FP orth: 31.5*

What do the screens show for `CC(=O)NC(C)(c1ccccc1)c1nc(-c2ccc(S(C)(=O)=O)cc2)cs1` (stereo not given)?
MT1-MMP act inh: -2.8; TbMetRS inhib: 0.1; SKN-1 inh: 17.4; Rin1 Abl inh: -4.8

What do the screens show for `COc1ccc(NC(=O)COC(=O)CCCOc2ccc(Cl)cc2Cl)cc1`?
MT1-MMP act inh: 4.7; TbMetRS inhib: 7.0*; SKN-1 inh: 12.4; Rin1 Abl inh: -2.6; Arr AP2 block: 3.2; Tb MetRS conf: 17.2*; Jurkat tox: -8.0; TbMetRS FP orth: 23.0*

How did O=C(COC(=O)c1cccc(OC(F)F)c1)Nc1ncccn1 do in these assays?
MT1-MMP act inh: -3.7; TbMetRS inhib: -0.2; SKN-1 inh: 4.9; Rin1 Abl inh: 5.4; Arr AP2 block: 41.7

Results for CC(/C=C/C=C/c1ccccc1)=N\NC(=O)c1cccnc1 ?
MT1-MMP act inh: -0.1; TbMetRS inhib: -1.1; SKN-1 inh: -9.1; Rin1 Abl inh: 2.9; Arr AP2 block: 40.9

What do the screens show for `O=C(O)c1ccccc1NC(=O)C1CCN(S(=O)(=O)c2ccc3c(c2)OCCO3)CC1`?
MT1-MMP act inh: 4.7; TbMetRS inhib: -0.5; SKN-1 inh: 5.8; Rin1 Abl inh: 5.0

What do the screens show for `O=S(=O)(c1cccc(-c2cn3cccnc3n2)c1)N1CCOCC1`?
MT1-MMP act inh: 6.1; TbMetRS inhib: -0.2; SKN-1 inh: 17.0; Rin1 Abl inh: -4.3; Arr AP2 block: 2.3

Results for COc1cccc(-c2nc(-c3ccc(Br)o3)no2)c1 ?
MT1-MMP act inh: 3.2; TbMetRS inhib: -0.4; SKN-1 inh: -8.8; Rin1 Abl inh: -2.7; Arr AP2 block: 7.3

How did O=C1c2ccccc2C(c2nc3ccccc3[nH]2)N1c1ccccn1 (stereo not given) do in these assays?
MT1-MMP act inh: 2.3; TbMetRS inhib: 6.9*; SKN-1 inh: 5.6; Rin1 Abl inh: 3.9; Tb MetRS conf: 14.3*; Jurkat tox: 7.2; TbMetRS FP orth: 6.9

What do the screens show for `O=C(O)c1ccc(CSc2nnc(COc3ccc(Cl)cc3Cl)o2)cc1`?
MT1-MMP act inh: 1.5; TbMetRS inhib: 47.6*; SKN-1 inh: 5.2; Rin1 Abl inh: -0.3; Arr AP2 block: -3.0; Tb MetRS conf: 59.9*; Jurkat tox: 9.1; TbMetRS FP orth: 35.2*

How did O=C(Cn1cnc2ccccc21)Nc1cc(C(F)(F)F)ccc1N1CCOCC1 do in these assays?
MT1-MMP act inh: 2.6; TbMetRS inhib: 27.2*; SKN-1 inh: 6.5; Rin1 Abl inh: 0.3; Arr AP2 block: -1.6; Tb MetRS conf: 43.5*; Jurkat tox: -1.9; TbMetRS FP orth: 23.5*

Results for CC(C)(CO)NC(=O)CCCOc1ccc(Cl)cc1Cl ?
MT1-MMP act inh: 2.6; TbMetRS inhib: 10.9*; SKN-1 inh: -1.9; Rin1 Abl inh: 0.6; Arr AP2 block: -3.3; Tb MetRS conf: 13.2*; Jurkat tox: 4.2; TbMetRS FP orth: 6.8

How did O=c1c2cc(Br)ccc2[nH]c(=S)n1Cc1ccccc1 do in these assays?
MT1-MMP act inh: -4.6; TbMetRS inhib: 7.7*; SKN-1 inh: -2.3; Rin1 Abl inh: 1.2; Arr AP2 block: -14.8; Tb MetRS conf: 20.2*; Jurkat tox: 0.1; TbMetRS FP orth: 13.0

How did CCOc1ccc(-n2c(SCC(=O)NCc3ccco3)nnc2-c2c[nH]c3ccccc23)cc1 do in these assays?
MT1-MMP act inh: 1.4; TbMetRS inhib: 11.7*; SKN-1 inh: -4.9; Rin1 Abl inh: -3.0; Arr AP2 block: -5.7; Tb MetRS conf: 10.9*; Jurkat tox: 1.7; TbMetRS FP orth: 6.6

What do the screens show for `O=C(CSc1nc2ccccc2[nH]1)Nc1cccc(S(=O)(=O)N2CCOCC2)c1`?
MT1-MMP act inh: 6.7; TbMetRS inhib: 40.4*; SKN-1 inh: -3.1; Rin1 Abl inh: 0.3; Arr AP2 block: 8.8; Tb MetRS conf: 39.9*; Jurkat tox: 5.9; TbMetRS FP orth: 18.4*

What do the screens show for `Clc1cc(Br)ccc1OCCCn1ccnc1`?
MT1-MMP act inh: 0.3; TbMetRS inhib: 9.9*; SKN-1 inh: -5.7; Rin1 Abl inh: -0.4; Arr AP2 block: 5.5; Tb MetRS conf: 17.0*; Jurkat tox: 5.0; TbMetRS FP orth: 12.1
